Data on 17 compounds can be found in ChEMBL document CHEMBL3244081, “Potential antitumor agents. 31. Quantitative structure-activity relationships for the antileukemic bis(guanylhydrazones)” (1979).

A short description of experiment [1]: Binding affinity to DNA (unknown origin) assessed as decrease in velocity of L1210 DNA-dependent DNA polymerase reaction.
Experiment [2] deals with L1210. The experiment in a line: Anti-leukemic activity against mouse L1210 cells allografted in ip dosed DBA2 mouse assessed as optimum drug dose required for the effect administered qd for 1 to 4 days. In kind it is functional.
Experiment [3] relates to L1210. The experiment in a line: Anti-leukemic activity against mouse L1210 cells allografted in ip dosed DBA2 mouse assessed as increase in host lifespan administered qd for 1 to 4 days. In kind it is functional.
Experiment [4] in a line: Displacement of ethidium from poly[d(G-C)]-poly[d(G-C)] DNA (unknown origin) by fluorimetric assay. Put shortly:
(§1)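 Relative binding to the synthetic duplex polymers was measured as fluorimetric displacement of bound ethidium, following the method of the earlier studies. Compounds were made up as 2 mM aqueous stock solutions, either from weighed salts or, where material was scarce, with the concentration set from published UV absorbance data before final dilution.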

Experiment [5] can be described thus: Displacement of ethidium from poly[d(A-T)]-poly[d(A-T)] DNA (unknown origin) by fluorimetric assay. Put shortly:
as §1

Consider `CCC(/C=N/NC(=N)N)=N\NC(=N)N.Cl`, for which, in experiment [1], the logIC50 was 2.87. In addition, in the experiment on L1210 [2], the log optimum dose was 2. Also, the “log(activity)” value with L1210 [3] is recorded as less than 1.4. The C50 amounted to 248 µM in experiment [4] and 112 µM in experiment [5].
Regarding `CC(/C=N/N(C)C(=N)N)=N\N(C)C(=N)N`, in experiment [1], the logIC50 is more than 3. Moreover, the log optimum dose in the experiment on L1210 [2] came to 2.18. Also, in the experiment on L1210 [3], the “log(activity)” value was less than 1.4. Also, the C50 in experiment [4] was 379 µM; in experiment [5], 103 µM.
Regarding `N=C(N)N/N=C/c1ccc(NC(=O)Nc2ccc(/C=N/NC(=N)N)cc2)cc1`, the logIC50 in experiment [1] is 1.95. In addition, the log optimum dose in the experiment with L1210 [2] is given as 1.48. Moreover, the “log(activity)” value in the experiment on L1210 [3] worked out at 2.08. For the same compound, the C50 in experiment [4] turned out to be 0.69 µM; in experiment [5], 0.3 µM.
For `N=C(N)N/N=C/CCC/C=N/NC(=N)N`, the logIC50 in experiment [1] is more than 3. In the experiment with L1210 [2], the log optimum dose amounted to 1.87. In addition, the “log(activity)” value in the experiment with L1210 [3] is recorded as less than 1.4. In addition, the C50 came to 81 µM in experiment [4] and 70 µM in experiment [5].
In the same order, the values of `CNC(=N)N/N=C/C(C)=N/NC(=N)NC` are 2.81, 2.3, less than 1.4, 111 µM and 27 µM.
In the same order, the values of `N=C(N)NN=C1C=CC(=NNC(=N)N)C=C1` are 2.85, 1.88, less than 1.4, 200 µM and 22 µM.
As for `N=C(N)N/N=C/C/C=N/NC(=N)N`, the logIC50 in experiment [1] is more than 3. Also, in the experiment on L1210 [2], the log optimum dose was found to be 2.3. Also, the “log(activity)” value in the experiment on L1210 [3] is reported as less than 1.4.
For `C/C(=N\NC(=N)N)c1ccc(NC(=N)Nc2ccc(/C(C)=N/NC(=N)N)cc2)cc1`, the logIC50 in experiment [1] amounted to 1.6. Moreover, in the experiment on L1210 [2], the log optimum dose is listed as 0.7. In addition, the “log(activity)” value with L1210 [3] was 1.82. Besides, the C50 in experiment [4] was 0.2 µM; in experiment [5] it was 0.08 µM.
In the same order, the values of `C/C(=N\NC(=N)N)c1ccc(NC(=S)Nc2ccc(/C(C)=N/NC(=N)N)cc2)cc1` are 2.11, 1.4, 1.97, 3.4 µM and 1.2 µM.
On to `N=C(N)NCCCCCCCCCCNC(=N)N` [SYNTHALIN], for which the logIC50 in experiment [1] was more than 3. In addition, in the experiment with L1210 [2], the log optimum dose is recorded as 0.6. For the same compound, the “log(activity)” value with L1210 [3] is recorded as 2.11. Also, the C50 in experiment [4] was 191 µM; in experiment [5], 127 µM.
Take `Cl.N=C(N)N/N=C/c1ccc(/C=N/NC(=N)N)cc1`: the logIC50 in experiment [1] amounted to 1.9. Moreover, in the experiment with L1210 [2], the log optimum dose came to 1.6. The “log(activity)” value with L1210 [3] amounted to 1.84. Moreover, the C50 in experiment [4] is 7.6 µM; in experiment [5] it was 2.9 µM.
The matching figures for `Cl.N=C(N)N/N=C/c1ccc(-c2ccc(/C=N/NC(=N)N)cc2)cc1`: 1.6, 1.3, 1.63, 1 µM and 0.14 µM.
For the compound `CC(=N\NC(=N)N)/C(C)=N/NC(=N)N`, the logIC50 in experiment [1] turned out to be 2.7. Besides, the log optimum dose with L1210 [2] turned out to be 2.18. Further, in the experiment on L1210 [3], the “log(activity)” value was less than 1.4. Besides, the C50 in experiment [4] is 51 µM; in experiment [5], 14 µM.
With `N=C(N)c1ccc(/C=C/c2ccc(C(=N)N)cc2O)cc1` [HYDROXYSTILBAMIDINE], the logIC50 in experiment [1] turned out to be 1.6. For the same compound, the log optimum dose with L1210 [2] came to 1.87. For the same compound, the “log(activity)” value in the experiment with L1210 [3] turned out to be 1.85. In addition, the C50 in experiment [4] came to 6.7 µM; in experiment [5] it was 1.2 µM.
The matching figures for `C/C(=N\NC(=N)N)c1ccc(NC(=O)Nc2ccc(/C(C)=N/NC(=N)N)cc2)cc1`: 1.95, 1.4, 2.47, 1.3 µM and 0.43 µM.
With `CC(/C=N/NC(=N)N)=N\NC(=N)N` [MITOGUAZONE], the logIC50 in experiment [1] is 2.85. Besides, the log optimum dose in the experiment on L1210 [2] came to 1.7. Moreover, in the experiment on L1210 [3], the “log(activity)” value turned out to be 2. For the same compound, the C50 in experiment [4] was 128 µM; in experiment [5], 34 µM.
Take `C/C(=N\NC(=N)N)c1cccc(NC(=O)Nc2cccc(/C(C)=N/NC(=N)N)c2)c1`: the logIC50 in experiment [1] worked out at 1.6. In the experiment on L1210 [2], the log optimum dose worked out at 1.48. In addition, the “log(activity)” value in the experiment on L1210 [3] was 2.1. Also, the C50 in experiment [4] is 1.6 µM; in experiment [5], 0.42 µM.
